Screening results (PubChem BioAssay)
CHRM5 agonist = CHRM5 agonism in calcium assay; P08912; CHO-K1 hM5 cells, Fluo-8 calcium fluorescence; 0% DMSO wells, 100% maximal acetylcholine response; activation, % at 3 µM; 360,000 compounds, 0.19% hits;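 active = activation above the run's mean over test compounds plus 3 SD, cut at about 23% in these data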;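 also: signal is peak over basal fluorescence ratio across the kinetic read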
Target sequence (P08912 whole entry, looked up): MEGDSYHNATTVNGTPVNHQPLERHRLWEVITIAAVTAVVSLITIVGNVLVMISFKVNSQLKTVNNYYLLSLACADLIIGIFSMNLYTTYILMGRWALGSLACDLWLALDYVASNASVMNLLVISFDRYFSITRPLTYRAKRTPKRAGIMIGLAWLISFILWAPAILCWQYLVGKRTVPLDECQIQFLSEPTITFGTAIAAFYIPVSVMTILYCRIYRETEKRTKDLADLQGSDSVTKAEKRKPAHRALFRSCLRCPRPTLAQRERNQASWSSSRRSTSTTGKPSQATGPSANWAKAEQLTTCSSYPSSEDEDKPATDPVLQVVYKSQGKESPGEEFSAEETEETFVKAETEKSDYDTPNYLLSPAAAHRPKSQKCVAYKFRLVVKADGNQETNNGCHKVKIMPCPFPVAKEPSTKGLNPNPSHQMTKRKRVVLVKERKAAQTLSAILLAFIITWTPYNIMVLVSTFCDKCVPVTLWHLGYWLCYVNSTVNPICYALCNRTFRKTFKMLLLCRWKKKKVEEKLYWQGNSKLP
CHRM4 antagonist = CHRM4 antagonism in calcium assay | P08173 | CHO-hM4 cells, ACh EC80, Fluo-8 calcium fluorescence | inhibition, % at 3 µM | 360,000 compounds, 0.73% hits | AID 624125;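 active = inhibition above its plate's cutoff, the mean inhibition of sample wells plus 3 SD, cut at about 27% in these data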
M4 ag = agonists of human muscarinic M4 receptor (CHRM4). CHO-K1 hM4/Gqi5, Fluo-8 calcium fluorescence; vehicle 0%, full acetylcholine response 100%. AID 624127. P08173. activation, % at 3 µM. 360,000 compounds, 0.14% hits;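 active = activation above the run mean over all test wells plus 3 SD, cut at about 32% in these data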;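 also: peak over basal fluorescence ratio per well then scaled between controls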
CHRM5 PAM = CHRM5 positive allosteric modulation. AID 624038. CHO-K1 hM5, Fluo-8 calcium, ACh EC20 PAM; 0% = ACh EC20, 100% = ACh EC100. P08912. 360,000 compounds, 0.3% hits. activation, % at 3 µM;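 active = activation above the run cutoff, the mean activation of all test compounds plus 3 SD, cut at about 18% in these data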
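Assay system – human M5 receptor in CHO-K1 cells · Read-out – % activation, ACh-normalized · Technique – Fluo-8 calcium fluorescence · Dosing – single-point, 3 µM nominal · Incubation – Fluo-8 loading 80 min at 37 °C plus 30 min room temperature · Repeats – singlicate, one well per test compound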
CHRM5 antagonist = CHRM5 antagonism in calcium assay | P08912 | 360,000 compounds, 0.59% hits | inhibition, % at 3 µM | AID 624040 | CHO-hM5 cells, Fluo-8 calcium fluorescence, ACh EC80;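 active = inhibition above a per-plate cutoff, the mean of that plate's test compounds plus 3 SD, cut at about 27% in these data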
M4 PAM = positive allosteric modulators of human muscarinic M4 receptor; CHO-K1 hM4/Gqi5, Fluo-8 calcium fluorescence, ACh EC20; 0% = ACh EC20, 100% = maximal ACh; 360,000 compounds, 0.4% hits; activation, % at 3 µM; AID 624126;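 active = activation above its plate's cutoff, the mean activation of sample wells plus 3 SD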
A number is an active result; – = inactive; ! = not active in a repeat. Sampled rows, rich in hits. Any-hit rate of the full collection: about 1.8%.

SMILES | CHRM5 agonist | CHRM4 antagonist | M4 ag | CHRM5 PAM | CHRM5 antagonist | M4 PAM
O=c1oc2ccccc2n1CCCCCn1c(=O)oc2ccccc21 | – | – | – | – | – | –
O=C(Nc1ccc2nc(-c3ccco3)c(-c3ccco3)nc2c1)N1CCN(c2ccccn2)CC1 | – | – | – | 19.9 | – | –
Cc1ccc(CNc2ncnc3cc(Cl)ccc23)cc1 | – | – | – | – | 35 | –
O=C(Nc1ccncc1)c1ccc2c(c1)C(=O)N(C1CCCCC1)C2=O | – | 41.7 | – | – | 30.8 | –
CCNS(=O)(=O)c1ccc(CCC(=O)Nc2cc(Cl)ccc2Oc2ccccc2)cc1 | – | 28 | – | – | – | –
Cc1ccc(SCC(=O)Nc2ccc(-c3nc4ccccc4[nH]3)cc2)cc1 | – | – | – | – | – | –
CCOc1ccc2ccccc2c1/C=N/NC(=O)c1ccncc1 | – | – | – | – | – | –
CC1CCCC(C)N1C(=O)CN1C(=O)C(C)(C)Oc2ccc(C(=O)NC3CCCCC3)cc21 (centres undefined) | – | – | – | – | – | –
Cc1cc2c3c(c1)C(C)CC(C)(C)N3C(=O)C2=O (centres undefined) | – | – | – | – | – | –
O=C(CNC(=O)c1nc[nH]c1C(=O)N1CCc2ccccc2C1)OCc1ccccc1 | – | 28.8 | – | – | 27.0 | –
O=C(Nc1cccc(C(F)(F)F)c1)c1csc([C@@H]2O[C@H](CO)[C@H](O)[C@H](O)[C@H]2O)n1 | – | – | – | – | – | –
CC(=O)COc1ccccc1OC(=O)c1ccco1 | – | – | – | – | – | –
CC1=C(C)CC(C(=O)NC2CCCC2)C(C(=O)O)C1 (centres undefined) | – | – | – | – | – | –
CC(C)c1ccc(NC(=O)CSc2nc(=O)[nH]c3c2CCCC3)cc1 | 44.9 | – | – | – | – | 28.1
Cc1ccc(-n2ncc3c2CCCC3NC(=O)CCCN2CCCC2=O)cc1C (centres undefined) | – | – | – | – | – | –
CCC(=O)OCCNc1cc(Sc2nc3ccccc3[nH]2)c2nonc2c1[N+](=O)[O-] | – | 54.2 | – | – | – | –
COc1ccc(O)c(CN2CC3CCC(CC3)C2)c1 | – | – | – | – | – | –
CC(=O)O[C@H]1C[C@@]2(C)[C@@H](C[C@@H](O)[C@H]3[C@@]4(C)CC[C@@H](O)[C@@H](C)[C@@H]4CC[C@@]32C)/C1=C(\CCC=C(C)C)C(=O)O | – | 81.3! | – | – | 43.6! | –
O=C(NCC(=O)N1CCC2(CC1)NCCc1[nH]cnc12)c1ccc2ccccc2c1 | – | – | – | – | – | –
Cc1nn(CCCC(=O)Nc2cccnc2Cl)c(C)c1[N+](=O)[O-] | – | 28.8 | – | – | – | –
Cn1cc(C(=O)c2cccc(Cl)c2)cc1C#N | – | – | – | – | – | 26
COc1ccc(NC(=O)C(c2ccccc2)n2c(=O)c(-c3ccco3)nc3ccccc32)cc1 (centres undefined) | – | – | – | – | – | –
COc1cccc(OC)c1C(=O)Nc1ccccc1C(=O)N1CCOCC1 | – | – | – | – | 33 | –
COc1ccc2c3c([nH]c2c1)[C@H]1C[C@H]2[C@H](C[C@@H](O)[C@H](OC)[C@H]2C(=O)O)CN1CC3 | – | 46.2 | – | – | – | –
CCc1nc(SCc2ccc(Cl)cc2)n[nH]1 | – | – | – | – | – | –
SMILES | CHRM5 agonist | CHRM4 antagonist | M4 ag | CHRM5 PAM | CHRM5 antagonist | M4 PAM
COc1ccccc1C(NC(=O)C1CCN(CCOc2ccccc2)CC1)c1ccccn1 (centres undefined) | – | – | – | – | – | –
O=C(c1cccc(-c2ccccc2)c1)N1CC[C@@H](N2CCC(O)CC2)[C@H](O)C1 | – | – | – | – | – | –
Cc1c2cc(O)c(=O)cc-2oc2cc(O)c(O)cc12 | – | – | – | – | – | –
COc1ccc(-c2cn(Cc3ccc(C(N)=O)cc3)c(CCN)n2)cc1 | – | – | – | – | – | –
CCOC(=O)CSc1nc(-c2ccccc2)nc2ccc(F)cc12 | – | – | – | – | – | 28
Cc1c(P(=S)(c2ccccc2)c2ccccc2)[n+]2ccccc2n1C/C=C/c1ccccc1 | – | 29 | – | – | – | –
CC1CN(C)C(C)CC1OC(=O)C(c1ccccc1)c1ccccc1 (centres undefined) | – | 61 | – | – | 68 | –
CC(C)(C)NC(=O)C(c1cccs1)N(Cc1ccc(F)cc1)C(=O)c1csnn1 (centres undefined) | – | – | – | – | 37.2 | –
CC(C)C[C@@H](CO)NS(=O)(=O)c1c(F)cccc1F | – | – | – | – | – | –
Cc1cccc(C(=O)NNC(=S)NC(=O)c2cccs2)c1 | 65.5 | – | 129.4 | – | – | –
CC[C@@H](C)[C@@H]1CN([C@@H](C)CN2CCC[C@H]2CN2C(N)=NC[C@@H]2Cc2ccccc2)C(=N)N1CCCC1CCCC1 | – | 64.9 | – | – | – | –
CCOC(=O)CSc1nnc(CNC(=O)c2cccc(C)c2)n1C | – | – | – | – | – | –
CC1=C(C)CC(C(=O)NC2CCN(C(C)C)CC2)C(C(=O)O)C1 (centres undefined) | – | – | – | – | 36.8 | –
O=C(CNC(=O)c1nc[nH]c1C(=O)N1CCNCC1)OCc1ccccc1 | – | – | – | – | – | –
CCOC(=O)c1c(C)noc1CP(=O)(c1ccccc1)c1ccccc1 | – | – | – | – | – | 18
COc1ccccc1CN1C[C@@H]2C[C@@H](c3cccc(C)c3)N3CCC[C@@]23C1=O | – | – | – | – | – | –
COc1cc(/C=C2\SC(=S)N(CCC(=O)Nc3ccccc3)C2=O)cc(OC)c1OC | – | – | – | – | – | –
CCc1ccc(-c2nc(CN3CCC(C(=O)N4CCN(c5ccccc5)CC4)CC3)c(C)o2)cc1 | – | – | 41 | – | – | –
COc1ccc(C(=Cc2ccccc2[N+](=O)[O-])C(=O)O)cc1 | – | – | – | – | – | –
CC(N)=Nc1ccc([N+](=O)[O-])cc1 | – | – | – | – | – | –
COc1ccc(C(=O)Nc2ccccc2C(=O)N2CCOCC2)cc1OC | – | – | – | – | – | –
CCN(CC)CCn1c2c(c(SCC(=O)Nc3ccc(C(C)C)cc3)nc1=O)CCCC2 | – | – | – | – | – | –
CCOC(=O)Cn1nc(C)n(-c2cccc(Cl)c2)c1=O | – | – | – | 18.9 | – | –
Cc1ccc(Cl)cc1N1CCN(C(=O)C2CCN(S(=O)(=O)c3cccnc3)CC2)CC1 | – | – | – | – | – | –
O=C(OCCN1CCCC1)C1(c2ccccc2)CCCC1 | – | 94.4 | – | – | 98.6 | –
CCOC(=O)CCc1c(C)c2ccc(OCC(=O)N(CC)CC)c(C)c2oc1=O | – | 36 | – | – | – | –
CC1=NN(c2cccc(C(=O)O)c2)C(=O)/C1=C\C=C/c1ccccc1 | – | – | – | – | – | 24.0
COc1ccccc1CNc1ncnc2sccc12 | – | – | – | – | 27.3 | –
